Legend:
Musca domestica [1] = test: Toxicity against SCR-susceptible Musca domestica (house fly) assessed as mortality compound administered by intrathoracic injection 1 to 2 hr after piperonyl butoxide treatment measured 24 hr post compound treatment relative to ryanodine; type: functional
Musca domestica [2] = test: Toxicity against SCR-susceptible Musca domestica (house fly) assessed as immobility compound administered by intrathoracic injection 1 to 2 hr after piperonyl butoxide treatment measured 4 hr post compound treatment relative to ryanodine; type: functional
Outline: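 Adult female flies pretreated with piperonyl butoxide (5 μg in 0.5 μL acetone, ventral abdomen); 1-2 h later, 0.22 μL ryanoid in DMSO injected into the thorax. Knockdown scored at 4 h and KD50 derived. Ten flies per dose, 1.50-2-fold dose steps, two or more experiments (or single determinations where estimated).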

[3] = target: Ryanodine receptor 1 (Oryctolagus cuniculus) (UniProt P11716); test: Displacement of [3H]ryanodine from Ca2+-ryanodine receptor in Oryctolagus cuniculus (rabbit) skeletal muscle sarcoplasmic reticulum after 1 hr by competitive inhibition assay in presence of ATP relative to ryanodine
Sequence of Ryanodine receptor 1 (Oryctolagus cuniculus) (P11716 whole entry): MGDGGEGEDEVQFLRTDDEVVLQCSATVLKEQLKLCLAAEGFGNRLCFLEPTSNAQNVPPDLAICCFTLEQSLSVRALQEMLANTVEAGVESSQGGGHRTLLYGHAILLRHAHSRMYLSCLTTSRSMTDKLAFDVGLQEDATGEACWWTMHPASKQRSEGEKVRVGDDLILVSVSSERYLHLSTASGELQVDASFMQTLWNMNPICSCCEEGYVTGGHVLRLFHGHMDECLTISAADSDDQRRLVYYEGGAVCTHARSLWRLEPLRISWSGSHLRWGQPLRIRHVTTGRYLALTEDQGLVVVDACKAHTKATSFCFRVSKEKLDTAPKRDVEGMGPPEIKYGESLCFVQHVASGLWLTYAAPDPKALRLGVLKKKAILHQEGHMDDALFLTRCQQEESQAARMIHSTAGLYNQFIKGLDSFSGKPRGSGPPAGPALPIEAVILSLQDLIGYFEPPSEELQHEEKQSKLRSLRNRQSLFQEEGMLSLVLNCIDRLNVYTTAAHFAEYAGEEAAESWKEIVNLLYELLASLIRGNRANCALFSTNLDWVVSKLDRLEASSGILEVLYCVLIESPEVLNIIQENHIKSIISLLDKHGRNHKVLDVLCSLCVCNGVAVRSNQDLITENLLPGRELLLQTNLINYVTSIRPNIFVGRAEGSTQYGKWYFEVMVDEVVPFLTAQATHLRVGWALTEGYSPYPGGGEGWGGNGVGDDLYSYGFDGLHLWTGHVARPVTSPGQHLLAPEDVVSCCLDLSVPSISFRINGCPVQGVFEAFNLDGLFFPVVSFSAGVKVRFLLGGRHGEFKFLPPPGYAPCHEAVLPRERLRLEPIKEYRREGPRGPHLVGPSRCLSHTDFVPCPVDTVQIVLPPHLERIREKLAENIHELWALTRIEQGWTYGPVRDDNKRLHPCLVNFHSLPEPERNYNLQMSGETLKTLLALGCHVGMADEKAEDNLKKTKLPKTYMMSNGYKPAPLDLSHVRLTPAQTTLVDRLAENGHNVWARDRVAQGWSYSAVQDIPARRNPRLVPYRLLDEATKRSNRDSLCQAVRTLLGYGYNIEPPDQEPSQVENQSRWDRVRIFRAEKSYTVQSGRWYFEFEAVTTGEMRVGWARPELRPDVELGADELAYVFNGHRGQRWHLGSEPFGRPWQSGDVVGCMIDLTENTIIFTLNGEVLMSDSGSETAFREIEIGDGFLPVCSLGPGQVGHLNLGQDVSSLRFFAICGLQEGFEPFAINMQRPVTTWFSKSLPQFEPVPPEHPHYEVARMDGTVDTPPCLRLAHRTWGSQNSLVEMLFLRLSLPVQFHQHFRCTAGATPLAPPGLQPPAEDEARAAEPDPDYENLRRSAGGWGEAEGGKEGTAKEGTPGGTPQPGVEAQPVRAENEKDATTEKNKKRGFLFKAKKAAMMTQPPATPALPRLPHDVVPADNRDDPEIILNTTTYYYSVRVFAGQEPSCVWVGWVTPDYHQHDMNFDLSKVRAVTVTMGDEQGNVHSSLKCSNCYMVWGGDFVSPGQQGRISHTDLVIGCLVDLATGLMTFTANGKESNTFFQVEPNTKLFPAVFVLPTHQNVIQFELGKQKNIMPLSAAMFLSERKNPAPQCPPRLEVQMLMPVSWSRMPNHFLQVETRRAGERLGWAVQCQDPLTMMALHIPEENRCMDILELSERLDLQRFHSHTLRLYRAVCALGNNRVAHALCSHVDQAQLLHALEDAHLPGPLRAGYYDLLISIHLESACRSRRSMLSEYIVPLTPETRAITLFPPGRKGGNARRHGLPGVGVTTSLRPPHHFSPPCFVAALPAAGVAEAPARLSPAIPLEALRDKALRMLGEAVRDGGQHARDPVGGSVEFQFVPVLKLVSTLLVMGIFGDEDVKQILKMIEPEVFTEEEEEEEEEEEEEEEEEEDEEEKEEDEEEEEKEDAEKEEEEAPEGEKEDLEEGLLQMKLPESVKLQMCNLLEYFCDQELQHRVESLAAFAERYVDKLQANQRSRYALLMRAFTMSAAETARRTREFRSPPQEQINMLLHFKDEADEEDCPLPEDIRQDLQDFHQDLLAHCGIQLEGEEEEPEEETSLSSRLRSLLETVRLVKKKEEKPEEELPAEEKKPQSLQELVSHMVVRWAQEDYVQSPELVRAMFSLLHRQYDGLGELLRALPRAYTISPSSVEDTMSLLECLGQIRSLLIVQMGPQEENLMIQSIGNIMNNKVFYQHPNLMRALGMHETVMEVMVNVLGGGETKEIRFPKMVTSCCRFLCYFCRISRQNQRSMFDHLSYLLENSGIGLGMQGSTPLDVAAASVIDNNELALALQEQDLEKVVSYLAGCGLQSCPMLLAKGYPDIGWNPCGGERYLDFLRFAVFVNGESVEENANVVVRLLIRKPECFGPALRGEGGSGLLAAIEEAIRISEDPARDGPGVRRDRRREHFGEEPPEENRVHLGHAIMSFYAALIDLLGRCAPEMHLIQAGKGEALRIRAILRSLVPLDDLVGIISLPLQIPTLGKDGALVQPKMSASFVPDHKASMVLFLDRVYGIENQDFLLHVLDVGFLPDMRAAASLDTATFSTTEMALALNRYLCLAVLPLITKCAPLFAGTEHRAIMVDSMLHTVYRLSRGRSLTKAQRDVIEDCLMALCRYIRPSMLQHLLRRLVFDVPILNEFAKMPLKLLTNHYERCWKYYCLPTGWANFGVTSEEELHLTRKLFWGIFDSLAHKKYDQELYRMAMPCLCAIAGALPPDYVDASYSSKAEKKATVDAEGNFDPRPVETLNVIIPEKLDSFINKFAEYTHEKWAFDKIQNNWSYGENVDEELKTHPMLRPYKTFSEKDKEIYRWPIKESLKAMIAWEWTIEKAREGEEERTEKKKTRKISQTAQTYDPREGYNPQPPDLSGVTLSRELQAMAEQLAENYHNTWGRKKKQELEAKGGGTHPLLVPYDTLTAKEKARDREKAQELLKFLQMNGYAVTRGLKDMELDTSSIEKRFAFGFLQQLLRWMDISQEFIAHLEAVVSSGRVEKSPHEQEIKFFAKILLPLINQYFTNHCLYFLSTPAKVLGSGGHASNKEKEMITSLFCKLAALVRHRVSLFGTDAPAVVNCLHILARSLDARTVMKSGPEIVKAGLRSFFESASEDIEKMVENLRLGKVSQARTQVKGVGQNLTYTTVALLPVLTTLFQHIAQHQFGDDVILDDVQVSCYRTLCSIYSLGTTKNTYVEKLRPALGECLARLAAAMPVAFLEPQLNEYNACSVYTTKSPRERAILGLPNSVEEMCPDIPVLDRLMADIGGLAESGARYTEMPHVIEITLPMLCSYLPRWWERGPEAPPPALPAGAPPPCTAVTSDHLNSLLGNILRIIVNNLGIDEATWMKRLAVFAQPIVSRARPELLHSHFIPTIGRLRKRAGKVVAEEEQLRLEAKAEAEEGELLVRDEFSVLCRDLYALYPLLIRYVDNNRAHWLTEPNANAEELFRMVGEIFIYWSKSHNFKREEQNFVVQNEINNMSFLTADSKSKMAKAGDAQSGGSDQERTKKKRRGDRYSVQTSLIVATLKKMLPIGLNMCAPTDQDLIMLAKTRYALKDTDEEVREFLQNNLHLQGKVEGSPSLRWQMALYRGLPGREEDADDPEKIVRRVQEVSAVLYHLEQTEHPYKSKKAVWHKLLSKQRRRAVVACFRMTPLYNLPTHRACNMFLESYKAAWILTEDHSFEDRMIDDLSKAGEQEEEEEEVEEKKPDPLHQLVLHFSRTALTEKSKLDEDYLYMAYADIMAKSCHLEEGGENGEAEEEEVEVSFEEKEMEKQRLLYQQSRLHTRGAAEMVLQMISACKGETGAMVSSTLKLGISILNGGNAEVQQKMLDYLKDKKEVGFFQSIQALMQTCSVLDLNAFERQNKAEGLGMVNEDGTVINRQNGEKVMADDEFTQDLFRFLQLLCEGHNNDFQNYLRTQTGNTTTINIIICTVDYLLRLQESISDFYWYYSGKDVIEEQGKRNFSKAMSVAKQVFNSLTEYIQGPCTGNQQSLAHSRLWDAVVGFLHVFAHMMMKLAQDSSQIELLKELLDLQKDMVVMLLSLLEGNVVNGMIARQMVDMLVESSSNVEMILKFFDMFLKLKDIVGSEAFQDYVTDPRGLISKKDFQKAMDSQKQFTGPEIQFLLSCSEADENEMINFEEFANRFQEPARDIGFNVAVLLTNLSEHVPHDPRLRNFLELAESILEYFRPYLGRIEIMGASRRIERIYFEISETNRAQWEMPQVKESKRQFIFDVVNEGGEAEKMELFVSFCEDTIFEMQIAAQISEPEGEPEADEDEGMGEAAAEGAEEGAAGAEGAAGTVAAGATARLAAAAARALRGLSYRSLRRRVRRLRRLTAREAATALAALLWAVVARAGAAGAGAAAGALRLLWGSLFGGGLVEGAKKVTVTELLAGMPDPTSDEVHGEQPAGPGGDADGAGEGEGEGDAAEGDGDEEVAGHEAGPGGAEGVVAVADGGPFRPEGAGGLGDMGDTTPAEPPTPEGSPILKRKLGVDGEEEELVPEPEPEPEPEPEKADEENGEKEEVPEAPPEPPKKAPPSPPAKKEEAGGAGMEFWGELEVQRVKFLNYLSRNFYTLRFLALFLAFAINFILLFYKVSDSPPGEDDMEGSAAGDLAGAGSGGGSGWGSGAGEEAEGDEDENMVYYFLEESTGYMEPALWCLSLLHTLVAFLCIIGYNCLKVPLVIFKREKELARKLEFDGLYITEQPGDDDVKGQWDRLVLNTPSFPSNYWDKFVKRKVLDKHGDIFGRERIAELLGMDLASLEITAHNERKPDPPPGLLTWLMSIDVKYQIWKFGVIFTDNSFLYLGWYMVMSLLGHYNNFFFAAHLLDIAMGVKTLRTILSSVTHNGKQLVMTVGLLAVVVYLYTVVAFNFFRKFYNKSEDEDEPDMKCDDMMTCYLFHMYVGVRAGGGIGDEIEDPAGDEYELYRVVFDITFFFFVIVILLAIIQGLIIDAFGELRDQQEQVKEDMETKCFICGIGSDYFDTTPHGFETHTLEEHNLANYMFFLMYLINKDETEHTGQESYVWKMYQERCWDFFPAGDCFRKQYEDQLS
Outline: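 Unlabeled ryanoid introduced in DMSO (1% final) before incubation. Filtration, washes in 150 mM KCl/10 mM Hepes pH 7.4. Nonspecific binding: 10 μM dehydroryanodine. IC50 from LIGAND; duplicate experiments.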

[4] = target: Ryanodine receptor 1 (Oryctolagus cuniculus) (UniProt P11716); test: Displacement of [3H]ryanodine from Ca2+-ryanodine receptor in Oryctolagus cuniculus (rabbit) skeletal muscle sarcoplasmic reticulum after 2 hr by competitive inhibition assay relative to ryanodine
Outline: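 No ATP. […] Ryanoid given in DMSO (1% final). Glass-fiber filtration; three washes with ice-cold buffer a using Tris HCl instead of Hepes. Nonspecific binding with 10 μM dehydroryanodine. IC50 calculated by LIGAND; duplicate experiments.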

[5] = target: Ryanodine receptor 3 (Mus musculus) (UniProt A2AGL3); test: Binding affinity to ryanodine receptor in Mus musculus albino Swiss-Webster (mouse) brain relative to ryanodine
[6] = Toxicity in ip dosed Mus musculus albino Swiss-Webster (mouse) […]; type: organism-based; details: in vivo
Outline: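 Male albino Swiss-Webster mice, 18–22 g; ryanoid given ip in methoxytriglycol (50 μL); mortality read at 24 h.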

Ryanodine receptor 3 = Ryanodine receptor 3 (Mus musculus, UniProt A2AGL3); test: Binding affinity to ryanodine receptor in Mus musculus albino Swiss-Webster (mouse) brain

Structure (SMILES) | Ratio (Musca domestica [1]) | Ratio (Musca domestica [2]) | Ratio [3] | Ratio [4] | Ratio [5] | LD50 [6] | IC50 (Ryanodine receptor 3)
CON[C@@]12O[C@@]3(O)[C@H](OC(=O)c4ccc[nH]4)[C@](O)(C(C)C)[C@]1(C)[C@]1(O)C[C@@]3(C)[C@@]3(O)CC[C@H](C)[C@@H](O)[C@@]32O1 | 2 | 1.3 |  |  |  |  | 
C=C1CC[C@]2(O)[C@]3(C)C[C@]4(O)O[C@@]2([C@@H]1O)[C@]1(NNC(N)=O)O[C@@]3(O)[C@H](OC(=O)c2ccc[nH]2)[C@](O)(C(C)C)[C@@]14C |  | <4 | 4.4 | 6.1 |  |  | 
CC(C)[C@@]1(O)[C@@H](OC(=O)c2ccc[nH]2)[C@]2(O)O[C@H]3[C@]45O[C@@](O)(C[C@@]2(C)[C@@]4(O)CC[C@H](C)[C@H]5O)[C@]31C | 120 | 270 | 64 | 62 | 54 | 0.15 mg/kg | 
CC(C)[C@@]1(O)[C@@H](OC(=O)c2ccc[nH]2)[C@]2(O)O[C@@]3(NO)[C@]45O[C@@](O)(C[C@@]2(C)[C@@]4(O)CC[C@H](C)[C@H]5O)[C@]31C | 12 | 20 | 11 | 9 | 11 |  | 
C=C1CC[C@]2(O)[C@]3(C)C[C@]4(O)O[C@@]2([C@@H]1O)[C@]1(O)O[C@@]3(NNC(=O)c2ccccc2)[C@H](OC(=O)c2ccc[nH]2)[C@](O)(C(C)C)[C@@]14C | 40 | 13 | 6.5 |  |  |  | 
C=C1CC[C@@]2(O)[C@]3(O[C@@]4(O)C[C@]2(C)C(=O)[C@H](OC(=O)c2ccc[nH]2)[C@](O)(C(C)C)[C@@]4(C)C3=O)[C@@H]1O [4,12-SECO-4,12-DIOXODEHYDRORYANODIN] | 4 | 4 | 0.97 | 0.79 | 1.1 |  | 
CC(C)[C@@]1(O)[C@@H](OC(=O)c2ccc[nH]2)/C(=N/OCc2ccccc2)[C@@]2(C)C[C@]3(O)O[C@]4(C(=O)[C@]13C)[C@H](O)[C@@H](C)CC[C@@]42O | 1 | 0.8 | 2.1 | 1.3 | 0.94 |  | 
CC(C)[C@@]1(O)[C@@H](OC(=O)c2ccc[nH]2)[C@@]2(O)[C@@]3(C)C[C@]4(O)O[C@@]5([C@H](O)[C@@H](C)CC[C@]35O)[C@@]2(O)[C@@]14C [RYANODINE] |  |  |  |  |  | 0.49 mg/kg | 3.3 nM
CC(C)[C@@]1(O)[C@@H](OC(=O)c2ccc[nH]2)[C@]2(NO)O[C@H]3[C@]45O[C@@](O)(C[C@@]2(C)[C@@]4(O)CC[C@H](C)[C@H]5O)[C@]31C | 100 | 200 | 67 | 50 | 43 |  | 
CON[C@@]12O[C@H]3[C@]45O[C@@](O)(C[C@@]1(C)[C@@]4(O)CC[C@H](C)[C@H]5O)[C@@]3(C)[C@@](O)(C(C)C)[C@H]2OC(=O)c1ccc[nH]1 | 20 | 7 | 34 | 20 | 28 |  | 
CC(C)[C@@]1(O)[C@@H](OC(=O)c2ccc[nH]2)[C@@H]2O[C@@]3(O)[C@]45O[C@@](O)(C[C@@]2(C)[C@@]4(O)CC[C@H](C)[C@H]5O)[C@]31C | 40 | 27 | 19 | 28 | 21 |  | 
C=C1CC[C@]2(O)[C@]3(C)C[C@]4(O)O[C@@]2([C@@H]1O)[C@]1(O)O[C@@]3(NN)[C@H](OC(=O)c2ccc[nH]2)[C@](O)(C(C)C)[C@@]14C | 60 | 50 | 14 | 11 | 14 |  | 
CC(C)[C@@]1(O)[C@@H](OC(=O)c2ccc[nH]2)C(=O)[C@@]2(C)C[C@]3(O)O[C@]4(C(=O)[C@]13C)[C@H](O)[C@@H](C)CC[C@@]42O [4,12-SECO-4,12-DIOXORYANODIN] | 2 | 0.85 | 1.8 | 1.6 |  |  | 
CC(C)[C@@]1(O)[C@@H](OC(=O)c2ccc[nH]2)C(=O)[C@@]2(C)C[C@]3(O)O[C@]4(/C(=N\O)[C@]13C)[C@H](O)[C@@H](C)CC[C@@]42O | 30 | 8 | 3.1 | 1.7 | 1.9 |  | 
CCCSC[C@H]1CC[C@]2(O)[C@]3(C)C[C@]4(O)O[C@@]2([C@@H]1O)[C@]1(O)[C@@]3(O)[C@H](OC(=O)c2ccc[nH]2)[C@](O)(C(C)C)[C@@]14C | 6 | 4 |  |  | 0.88 |  | 
CC(C)[C@@]1(O)[C@@H](OC(=O)c2ccc[nH]2)[C@@]2(O)[C@@]3(C)C[C@]4(O)O[C@@]5([C@H](O)[C@@H](CSCCO)CC[C@]35O)[C@@]2(O)[C@]14C | 6 | 5 |  |  | 0.86 |  | 
CC(C)[C@@]1(O)[C@@H](OC(=O)c2ccc[nH]2)/C(=N/O)[C@@]2(C)C[C@]3(O)O[C@]4(C(=O)[C@]13C)[C@H](O)[C@@H](C)CC[C@@]42O | 6 | 2.7 | 0.88 | 0.76 | 0.78 |  | 
C=C1CC[C@]2(O)[C@]3(C)C[C@]4(O)O[C@@]2([C@@H]1O)[C@]1(O)O[C@@]3(NNc2ccccc2)[C@H](OC(=O)c2ccc[nH]2)[C@](O)(C(C)C)[C@@]14C |  | <2 | 6.1 | 5.4 | 2.5 |  | 
C=C1CC[C@]2(O)[C@]3(C)C[C@]4(O)O[C@@]2([C@@H]1O)[C@]1(O)O[C@@]3(NNC(N)=O)[C@H](OC(=O)c2ccc[nH]2)[C@](O)(C(C)C)[C@@]14C | 6 | 10 | 6.6 | 10 |  |  | 
CON[C@@]12O[C@@]3(O)[C@]45O[C@@](O)(C[C@@]1(C)[C@@]4(O)CC[C@H](C)[C@H]5O)[C@@]3(C)[C@@](O)(C(C)C)[C@H]2OC(=O)c1ccc[nH]1 | 8 | 13 | 23 | 23 | 27 |  | 
CC(C)[C@@]1(O)[C@@H](OC(=O)c2ccc[nH]2)[C@]2(NOCc3ccccc3)O[C@@]3(O)[C@]45O[C@@](O)(C[C@@]2(C)[C@@]4(O)CC[C@H](C)[C@H]5O)[C@]31C |  | 2 | 21 | 13 | 8.3 |  | 
CC(C)[C@@]1(O)[C@@H](OC(=O)c2ccc[nH]2)[C@@]2(O)[C@@]3(C)C[C@]4(O)O[C@@]5([C@H](O)[C@@H](CSC(C)(C)C)CC[C@]35O)[C@@]2(O)[C@]14C |  | 2 |  |  | 0.41 |  | 
C=C1CC[C@]2(O)[C@]3(C)C[C@]4(O)O[C@@]2([C@@H]1O)[C@]1(NNc2ccccc2)O[C@@]3(O)[C@H](OC(=O)c2ccc[nH]2)[C@](O)(C(C)C)[C@@]14C | <3 | <1.3 | 3 | 2.6 | 3.3 |  | 
C=C1CC[C@]2(O)[C@]3(C)C[C@]4(O)O[C@@]2([C@@H]1O)[C@]1(O)[C@@]3(O)[C@H](OC(=O)c2ccc[nH]2)[C@](O)(C(C)C)[C@@]14C [DEHYDRORYANODINE] | 136 | 90 | 112 | 91 | 77 |  | 
CC(C)[C@@]1(O)[C@@H](OC(=O)c2ccc[nH]2)[C@@H](O)[C@@]2(C)C[C@]3(O)O[C@@]4([C@H](O)[C@@H](C)CC[C@@]42O)[C@@H](O)[C@]13C |  |  | 5.3 | 4.7 | 5.4 |  | 
C=C1CC[C@]2(O)[C@]3(C)C[C@]4(O)O[C@@]2([C@@H]1O)[C@]1(/N=N/c2ccccc2)O[C@@]3(O)[C@H](OC(=O)c2ccc[nH]2)[C@](O)(C(C)C)[C@@]14C |  | 6 | 6.3 | 4.7 | 3.6 |  | 
CO/N=C1/[C@H](OC(=O)c2ccc[nH]2)[C@](O)(C(C)C)[C@@]2(C)C(=O)[C@]34O[C@@]2(O)C[C@@]1(C)[C@@]3(O)CC[C@H](C)[C@H]4O | 12 | 10 | 0.86 | 0.75 | 0.7 |  | 
CC(C)[C@@]1(O)[C@@H](OC(=O)c2ccc[nH]2)[C@]2(NO)O[C@@]3(O)[C@]45O[C@@](O)(C[C@@]2(C)[C@@]4(O)CC[C@H](C)[C@H]5O)[C@]31C | 200 | 270 | 29 | 14 | 21 |  | 

Reference: ChEMBL document CHEMBL3046867, “Bioactive ryanoids from nucleophilic additions to 4,12-seco-4,12-dioxoryanodine” (J Med Chem, 1993)
